Results on five compounds are retold here after paper PMC3880631 (Journal of medicinal chemistry, 2013).

The inhibition is the drop in the measured response relative to a control, in per cent.

Structures are written as SMILES. Where only a bound is given, the exact number is not on record here.

Data set [1] concerns the target HIV-1 RT DNA-dependent DNA polymerase activity (Human immunodeficiency virus type 1 group M subtype B, UniProt P03366). The data set can be described thus: DNA-dependent DNA polymerase assay. It counts as biochemical. To be noted: read-out: inhibition of DNA-dependent DNA polymerase activity.
The test system of data set [2] is selectively-mutated p51 thumb α-helix I variants (Lys275 – Arg286) of HIV-1 RT. It is filed as biochemical. To be noted: Supplementary Table S1. Put shortly:
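Reconstituted p66/p51 RT with p51 thumb mutations (150 - 800 ng), pre-mixed with test compound in DMSO; 18-nt 3′-fluorescein RNA/5′-dabsyl DNA hybrid (250 nM final) added to start. […] Triplicates.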

The subject of a further data set is HIV-1RF isolate. The data set can be described thus: in vitro. It counts as cell-based.

For the compound `O=c1[nH]c(-c2ccc(O)c(O)c2)nc2sc3c(c12)CCCCCC3` [Compound 30], the inhibition at 50 µM in data set [1] was over 60%.
`Cc1sc2nc(-c3ccc(O)c(O)c3)[nH]c(=O)c2c1C` [Compound 9]: the “sensitivity of the entire panel of p51 thumb α-helix I variants” value in data set [2] is “uniformly sensitive”.
In the case of `O=c1[nH]c(-c2ccc(O)c(O)c2)nc2sc3c(c12)CCCC3` [Compound 28], in data set [1], the inhibition at 50 µM is over 60%. For the same compound, the “protection from HIV infection” value in the data set on HIV-1RF isolate (HIV-1RF in CEM-SS cells) is on record as “failed to elicit protection from HIV infection”.
For the compound `CCCc1c(C)sc2nc(-c3ccc(O)c(O)c3)[nH]c(=O)c12` [Compound 24], the selectivity ratio with HIV-1RF isolate (human, sr, selectivity ratio, i.e., CC50/EC50, CC50/EC50) was about 6.
Turning to `CCCCc1c(C)sc2nc(-c3ccc(O)c(O)c3)[nH]c(=O)c12` [Compound 25], the inhibition at 50 µM in data set [1] was over 60%.
